pEC50: −log10 of the molar value.
Legend:
[1] = Rate constant for loss of chromophore; format: ADME
Outline: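 UV decay of the 230–260 nm chromophore. Compound dissolved in 0.01 M KOH, then diluted with a large excess of pH 7.4 phosphate buffer in a thermostated 37 °C cuvette. Spectra were recorded within 1–2 s and intermittently afterward. First-order k was taken from the slope of ln(A − A∞) versus time; t1/2 was derived from k.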

Oryctolagus cuniculus [2] = organism: Oryctolagus cuniculus; assay: Vasorelaxant activity against isolated vascular ring preparation from rabbit thoracic aorta; format: functional
Half-life was determined = details: pH 7.4 phosphate buffer at 37 °C
Oryctolagus cuniculus [3] = organism: Oryctolagus cuniculus; assay: Peak relaxation(Rm) of the vascular ring by the compound at highest concentration; format: functional

SMILES	k [1]	pEC50 (Oryctolagus cuniculus [2])	half-life (Half-life was determined)	Rm (Oryctolagus cuniculus [3])
N.N.O=NN(O)S(=O)(=O)O	0.0017 s⁻¹	4.21	6.8 min	58%
NCCCNCCCCN(CCCN)/[N+]([O-])=N\O	0.0003 s⁻¹	5.21	39 min	56%

Second part, led by results:

k [1]	pEC50 (Oryctolagus cuniculus [2])	half-life (Half-life was determined)	SMILES	Rm (Oryctolagus cuniculus [3])
0.0051 s⁻¹	6.35	2.3 min	CC(C)N[N+]([O-])=N[O-].[Na+]	85%
0.005 s⁻¹	6.23	2.3 min	[Na+].[Na+].[O-][N+]([O-])=NO [ANGELI'S SALT]	74%
0.0054 s⁻¹	6.72	2.1 min	CCN(CC)/[N+]([O-])=N\[O-].[Na+]	86%
